Assay outcomes as filed in PubChem.
VIM-2 inh: inhibitors of Pseudomonas aeruginosa VIM-2 metallo-beta-lactamase. inhibition, % at 5.6 µM. 290,000 tested, 0.89% active. AID 1527. purified VIM-2, nitrocefin hydrolysis, epi-absorbance fluorescence;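 active = inhibition above the mean of all tested compounds plus 3 SD, cutoff set per screening run, cut at about 7.5% in these data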;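 note: red hydrolysis product quenches plate fluorescence so inhibitors raise well fluorescence; 0% = enzyme with DMSO and 100% = DMSO without enzyme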
IMP-1 inhibitor: inhibitors of Pseudomonas aeruginosa IMP-1 metallo-beta-lactamase; inhibition, % at 5.6 µM; 290,000 tested, 0.45% active; purified IMP-1, nitrocefin hydrolysis, epi-absorbance fluorescence;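 active = inhibition above the mean plus 3 SD of all compounds in the same screening run, cut at about 4.5% in these data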;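 note: 0% = IMP-1 with DMSO and 100% = DMSO wells lacking enzyme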
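assay system = purified recombinant IMP-1 metallo-beta-lactamase enzyme | schedule = 15 min preincubation plus 25 min reaction at 25 °C | signal = Epi-absorbance fluorescence, 480 nm excitation, 530 nm emission | read-out basis = percent inhibition from optical density relative to buffer-blank wells | controls = IMP-1 with DMSO as 0%, enzyme-free DMSO as 100%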
697 NFkB inh: inhibitors of the PMA/ionomycin-induced NF-kB reporter in 697 B cells | 330,000 tested, 0.33% active | 697 B-cell NF-kB luciferase reporter, 16 h | AID 435022 | inhibition, % at 4 µM; in the data active = inhibition above about 35%
Mdm2-MdmX inh: human Mdm2/MdmX binding inhibition. O15151+Q00987. SaOS-2 split-luciferase Mdm2/MdmX complementation, luminescence. inhibition, % at 8 µM. 330,000 tested, 3% active;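 active = inhibition of at least 50% at 8 µM in the primary screen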
Jurkat NFkB inh: lowers PMA/ionomycin-induced NF-kB signal in Jurkat cells; inhibition, % at 4 µM; PMA/ionomycin-induced NF-kB luciferase reporter, luminescence; 330,000 tested, 0.53% active; AID 435003; in the data active = inhibition above about 50%
aSyn UTR inh: MLPCN primary screen, SNCA 5' untranslated region. alpha-synuclein 5'UTR reporter, inhibitor activity. inhibition, % (tested at 7.5 µM). 300,000 tested, 0.82% active. AID 1813; in the data active = inhibition above about 60%;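 note: H4 neuroglioblastoma cells stably carrying SNCA 5'UTR luciferase fusion; 0% = DMSO wells and 100% = positive control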
Mdm2-MdmX conf: confirmation of human Mdm2/MdmX interaction inhibitors. shares compounds with Mdm2-MdmX inh. Mdm2-MdmX binding, luminescent assay. inhibition, % at 8 µM. 10,000 tested, 55% active. AID 489028; in the data active = inhibition above about 40%
FLuc counter: inhibits full-length luciferase, flagging false Mdm2/MdmX hits | shares compounds with Mdm2-MdmX inh | SaOS-2 full-length luciferase counterscreen, luminescence | 6,200 tested, 77% active | inhibition, % at 8 µM;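 active = mean inhibition at 8 µM reaching about 37%, which flags the compound as non-specific, limit read from the data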;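 note: p53-null SaOS-2 cells with luciferase driven by a doxycycline-inducible promoter; compound on cells about two nights before reading with doxycycline added after day one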
The depositor's hits bear a star. An excerpt weighted towards active compounds, which were near 4.7% of everything screened.

For O=C(CSc1nc2ccc(Nc3nc(N4CCOCC4)nc(N4CCOCC4)n3)cc2s1)Nc1ccccc1Cl the results were VIM-2 inh -4, IMP-1 inhibitor 3, 697 NFkB inh -3, Mdm2-MdmX inh 89*, Jurkat NFkB inh 16, aSyn UTR inh 6, Mdm2-MdmX conf 38 and FLuc counter 88*.
For CNC(=O)c1nnsc1S(=O)c1ccc(Cl)cc1 (configuration not stated) the results were VIM-2 inh 1, IMP-1 inhibitor -1, 697 NFkB inh 5, Mdm2-MdmX inh 98*, Jurkat NFkB inh 49, aSyn UTR inh -49, Mdm2-MdmX conf 94* and FLuc counter 3.
CC1(NC(=O)C2CCN(C(=O)Nc3ccccc3)CC2)CCS(=O)(=O)C1 (configuration not stated) was read as VIM-2 inh -3, IMP-1 inhibitor -2, 697 NFkB inh -2, Mdm2-MdmX inh 13, Jurkat NFkB inh 5 and aSyn UTR inh -2.
Screening COC(=O)[C@@]12CCCCN1[C@H](c1ccc(-c3cccc(Cl)c3)c(OC)c1)[C@@H]1C(=O)N(C)C(=O)[C@@H]12 returned 697 NFkB inh -21, Mdm2-MdmX inh 73*, Jurkat NFkB inh -32, aSyn UTR inh 23 and Mdm2-MdmX conf 25.
`COc1ccc(-c2cc(C(=O)Nc3ccc(Cl)cc3Cl)c3ccccc3n2)cc1OC` gave VIM-2 inh -1, IMP-1 inhibitor -1, 697 NFkB inh -18, Mdm2-MdmX inh -20, Jurkat NFkB inh 11 and aSyn UTR inh 2.
Screening CC(NS(=O)(=O)c1ccc(Cl)cc1)C(=O)NCCC1=CCCCC1 (configuration not stated) returned VIM-2 inh -3, IMP-1 inhibitor -1, 697 NFkB inh -5, Mdm2-MdmX inh -24, Jurkat NFkB inh -13 and aSyn UTR inh 28.
For N#Cc1ccccc1OCC(=O)Nc1ccc(S(=O)(=O)N2CCOCC2)cc1 the results were 697 NFkB inh 8, Mdm2-MdmX inh 25 and Jurkat NFkB inh 8.
O=C(Nc1c2ccccc2nc2ccccc12)C(Cl)(Cl)Cl was read as VIM-2 inh 2, IMP-1 inhibitor -3, 697 NFkB inh 21, Mdm2-MdmX inh 62*, Jurkat NFkB inh 5, aSyn UTR inh -50, Mdm2-MdmX conf 48* and FLuc counter 34.
For CCn1cc(C(=O)NCc2ccco2)c(=O)c2cc(S(=O)(=O)N3CCC(C)CC3)ccc21 the results were VIM-2 inh -1, IMP-1 inhibitor -3, 697 NFkB inh 20, Mdm2-MdmX inh 11, Jurkat NFkB inh 6 and aSyn UTR inh 38.
Screening CC(=O)Nc1sc(N/N=C\c2ccccc2Cl)nc1-c1cccs1 returned VIM-2 inh -3, IMP-1 inhibitor -4, 697 NFkB inh -18, Mdm2-MdmX inh 51*, Jurkat NFkB inh 3, aSyn UTR inh -141, Mdm2-MdmX conf 61* and FLuc counter 96*.
CCOC(=O)CSc1ccc2nnc(-c3cccs3)n2n1 was read as VIM-2 inh 7, IMP-1 inhibitor -5, 697 NFkB inh 4, Mdm2-MdmX inh -30, Jurkat NFkB inh 3 and aSyn UTR inh 2.
Screening COc1cccc(C(c2c(NC(=O)c3ccccc3)sc(C)c2C)N2CCN(C)CC2)c1 (configuration not stated) returned VIM-2 inh 0, IMP-1 inhibitor -3, 697 NFkB inh 9, Mdm2-MdmX inh 40, Jurkat NFkB inh 3 and aSyn UTR inh 4.
`COc1ccc(/C=N/NC(=O)c2ccoc2C)cc1COc1c(C)cccc1C` gave VIM-2 inh -2, IMP-1 inhibitor -2, 697 NFkB inh -84, Mdm2-MdmX inh 76*, Jurkat NFkB inh -27, aSyn UTR inh 43 and Mdm2-MdmX conf 32.
For CC(Oc1ccccc1Cl)C(=O)Nc1ccc(S(=O)(=O)Nc2nccs2)cc1 (configuration not stated) the results were 697 NFkB inh -22, Mdm2-MdmX inh 2, Jurkat NFkB inh -6 and aSyn UTR inh 20.
For N#Cc1ccc(NC(=O)Nc2ccc(Oc3ccc(NC(=O)Nc4ccc(C#N)cc4)cc3)cc2)cc1 the results were VIM-2 inh -4, IMP-1 inhibitor -4, 697 NFkB inh -5, Mdm2-MdmX inh 60*, Jurkat NFkB inh 22, aSyn UTR inh 74*, Mdm2-MdmX conf 74* and FLuc counter 35.
Screening COc1cccc(CN(C)C(=O)c2cc(-c3ccc(F)cc3)nc3ccccc23)c1 returned VIM-2 inh -2, IMP-1 inhibitor -3, 697 NFkB inh 34, Mdm2-MdmX inh 53*, Jurkat NFkB inh -7, aSyn UTR inh -2 and Mdm2-MdmX conf 16.
Screening Cc1cnc(NC(=O)COc2ccccc2Cl)s1 returned VIM-2 inh -1, IMP-1 inhibitor -4, 697 NFkB inh -218, Mdm2-MdmX inh 53*, Jurkat NFkB inh -66, aSyn UTR inh 82* and Mdm2-MdmX conf 36.
Screening Cc1nc(-c2ccccc2)nc2[nH]ccc(=O)c12 returned VIM-2 inh -5, IMP-1 inhibitor -5, 697 NFkB inh -37, Mdm2-MdmX inh -21, Jurkat NFkB inh -51 and aSyn UTR inh -101.
`Cc1ccc(NC(=O)Nc2nnc(-c3ccncc3)s2)cc1C` gave VIM-2 inh 2, IMP-1 inhibitor -1, 697 NFkB inh -33, Mdm2-MdmX inh 94*, Jurkat NFkB inh -20, aSyn UTR inh -61, Mdm2-MdmX conf 56* and FLuc counter 23.
Screening CCOC(=O)NC(=O)CSc1nc(C)cc(C(F)(F)F)c1C#N returned VIM-2 inh -1, IMP-1 inhibitor -1, 697 NFkB inh 7, Mdm2-MdmX inh 59*, Jurkat NFkB inh -11, aSyn UTR inh -29 and Mdm2-MdmX conf 15.
For COc1ccc(CNC(=O)[C@H](Cc2c[nH]c3ccccc23)NC(=O)[C@@H]2Cc3ccccc3CN2)cc1 the results were VIM-2 inh -4, IMP-1 inhibitor -2, 697 NFkB inh 20, Mdm2-MdmX inh 9, Jurkat NFkB inh 1 and aSyn UTR inh -6.
CN(C)CCN(C(=O)c1ccc2ccccc2c1)c1nc2c(F)cc(F)cc2s1 was read as VIM-2 inh -2, IMP-1 inhibitor -1, 697 NFkB inh 0, Mdm2-MdmX inh -5, Jurkat NFkB inh 7 and aSyn UTR inh -8.
Screening CC(=O)c1cccc(OCC(=O)Nc2ccccc2N2CCOCC2)c1 returned 697 NFkB inh 17, Mdm2-MdmX inh 1 and Jurkat NFkB inh 0.
O=Cc1cc2ccccc2nc1SCc1ccc(Cl)cc1 was read as VIM-2 inh -3, IMP-1 inhibitor 0, 697 NFkB inh -2, Mdm2-MdmX inh 81*, Jurkat NFkB inh 49, aSyn UTR inh 95*, Mdm2-MdmX conf 59* and FLuc counter 84*.
